{"source": "ChEMBL document CHEMBL1151165", "about": "“Characterization of the preferred stereochemistry for the neuropharmacologic actions of antillatoxin” (J Nat Prod, 2004)", "key": {"[1]": {"test": "Increase in cytoplasmic calcium influx in Sprague-Dawley rat CGN cells by FLIPR", "type": "cell-based", "summary_of_the_method": "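Cytoplasmic Ca2+ in cerebellar granule cells was followed by fluo-3 fluorescence, with basal fluorescence (about 4000 units) subtracted. The response is the integrated fluorescence area under the curve, plotted against compound concentration.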"}, "[2]": {"test": "Cytotoxicity against mouse Neuro2a cells", "type": "cell-based, N2a", "conditions": "read-out: LD50 (the source's name)"}, "[3]": {"test": "Cytotoxicity in Sprague-Dawley rat CGN cells assessed as LDH release after 2 hrs", "type": "cell-based", "summary_of_the_method": "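Rat cerebellar granule cells, 11-13 days in culture, exposed 2 h to the compound across a concentration range. LDH efflux into the culture medium was measured, and pEC50 was taken from concentration-response curves. Two separate experiments, each in triplicate, mean ± SEM.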"}, "Carassius auratus": {"system": "Carassius auratus", "test": "Ichthyotoxicity against Carassius auratus", "type": "organism-based", "conditions": "in vivo"}, "[4]": {"test": "Increase in extracellular acidification rate in Sprague-Dawley rat CGN cells by cytosensor microphysiometer", "type": "cell-based", "summary_of_the_method": "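Cerebellar granule neurons were cultured on porous polycarbonate membranes, and extracellular acidification rate was monitored by microphysiometry over a range of concentrations. Peak acidification rate is expressed as percent of basal proton efflux. Two separate experiments, each in duplicate, mean ± SEM.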"}, "[5]": {"test": "Cytotoxicity in Sprague-Dawley rat CGN cells assessed as LDH release after 2 hrs in presence of 1 uM tetrodotoxin", "type": "cell-based"}, "[6]": {"test": "Cytotoxicity in Sprague-Dawley rat CGN cells assessed as LDH release at 100 nM after 2 hrs in presence of 1 uM tetrodotoxin", "type": "cell-based", "conditions": "0.1 µM"}, "[7]": {"test": "Increase in extracellular acidification rate in Sprague-Dawley rat CGN cells at 100 nM by cytosensor microphysiometer", "type": "cell-based", "conditions": "0.1 µM"}}}
{"smiles": "C=C1CC(=O)N[C@@H](C)C(=O)N(C)[C@@H](C(C)C)C(=O)NCC(=O)O[C@H](/C(C)=C/C(C)=C/C(C)(C)C)[C@H]1C", "values": [{"measurement": "Activity", "setting": "[1]", "result": "Dose-dependent effect and tde"}, {"measurement": "CC50", "setting": "[2]", "result": 10, "unit": "µM"}]}
{"smiles": "C=C1CC(=O)N[C@@H](C)C(=O)N(C)[C@@H](C(C)C)C(=O)NCC(=O)O[C@@H](/C(C)=C/C(C)=C/C(C)(C)C)[C@H]1C", "values": [{"measurement": "Activity", "setting": "[1]", "result": "Dose-dependent effect and tde"}, {"measurement": "CC50", "setting": "[2]", "result": 5, "unit": "µM"}]}
{"smiles": "C=C1CC(=O)N[C@@H](C)C(=O)N(C)[C@@H](C(C)C)C(=O)NCC(=O)O[C@H](/C(C)=C/C(C)=C/C(C)(C)C)[C@@H]1C", "values": [{"measurement": "Activity", "setting": "[1]", "result": "Dose-dependent effect and tde"}, {"measurement": "EC50", "setting": "[3]; read-out: EC50", "result": 8.1, "unit": "µM"}, {"measurement": "Activity", "setting": "Carassius auratus", "result": "Non-toxic"}, {"measurement": "CC50", "setting": "[2]", "result": 10, "unit": "µM"}, {"measurement": "Activity", "setting": "[4]", "result": 5, "unit": "µM"}]}
{"smiles": "C=C1CC(=O)N[C@@H](C)C(=O)N(C)[C@@H](C(C)C)C(=O)NCC(=O)O[C@@H](/C(C)=C/C(C)=C/C(C)(C)C)[C@@H]1C", "note": "[ANTILLATOXIN]", "values": [{"measurement": "Activity", "setting": "[5]", "result": "Non-toxic"}, {"measurement": "Activity", "setting": "[6]", "result": "Non-toxic"}, {"measurement": "Activity", "setting": "[1]", "result": "Dose-dependent effect and tde"}, {"measurement": "EC50", "setting": "[3]; read-out: EC50", "result": 0.042, "unit": "µM"}, {"measurement": "EC50", "setting": "[3]; read-out: pEC50 (converted)", "result": 0.0457, "unit": "µM"}, {"measurement": "Activity", "setting": "Carassius auratus", "result": 0.1, "unit": "µM"}, {"measurement": "CC50", "setting": "[2]", "result": 0.18, "unit": "µM"}, {"measurement": "Activity", "setting": "[7]", "result": 300, "unit": "%"}, {"measurement": "Activity", "setting": "[4]", "result": 0.041, "unit": "µM"}]}
